Many of the other results were omitted from the sample, so hits are more common in it than they were.
E-sel inducer: E-selectin induction in HUVECs, primary screen, imaging, HUVEC, immunofluorescence imaging, single point; P16581; normalized: neutral wells 0, TNF-alpha wells 100; activation, % at 7.58 µM; 260,000 compounds, 0.37% hits;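 active means mean E-selectin-positive cell signal at least 10% of the positive control, reached in at least 60% of replicates, without over 20% cell loss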
Target sequence (P16581 whole entry, looked up): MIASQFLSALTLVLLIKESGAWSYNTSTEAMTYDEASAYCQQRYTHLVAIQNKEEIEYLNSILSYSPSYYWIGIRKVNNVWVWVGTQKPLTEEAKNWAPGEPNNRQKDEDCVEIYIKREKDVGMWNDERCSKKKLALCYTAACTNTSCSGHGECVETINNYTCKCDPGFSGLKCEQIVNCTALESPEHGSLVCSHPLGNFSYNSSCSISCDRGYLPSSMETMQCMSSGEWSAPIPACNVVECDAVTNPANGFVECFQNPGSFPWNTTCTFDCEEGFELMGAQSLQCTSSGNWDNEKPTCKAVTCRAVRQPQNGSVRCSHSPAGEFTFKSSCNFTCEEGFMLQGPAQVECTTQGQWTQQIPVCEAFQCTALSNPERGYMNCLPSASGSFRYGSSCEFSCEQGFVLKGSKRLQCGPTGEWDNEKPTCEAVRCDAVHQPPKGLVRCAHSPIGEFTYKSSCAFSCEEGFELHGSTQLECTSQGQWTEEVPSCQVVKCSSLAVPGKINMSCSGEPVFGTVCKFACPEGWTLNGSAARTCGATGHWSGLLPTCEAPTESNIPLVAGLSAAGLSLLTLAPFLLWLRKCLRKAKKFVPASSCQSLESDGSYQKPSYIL
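Test system: HUVEC | Signal: Immunofluorescence imaging | Read-out: Percent E-selectin-positive cells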
Large screens that a line does not name were inactive.

C[C@@H]1CN([C@H](C)CO)C(=O)Cc2cc(NC(=O)Nc3ccccc3)ccc2O[C@@H]1CN(C)C(=O)Nc1ccc(C(F)(F)F)cc1	none
C[C@@H]1CCCCO[C@H](CN(C)Cc2ccc(C(F)(F)F)cc2)[C@@H](C)CN([C@@H](C)CO)C(=O)c2cc(NC(=O)Cc3ccccc3)ccc2O1	none
COc1ccc(S(=O)(=O)Nc2cccc3c2O[C@H](CN(C)S(=O)(=O)c2ccc(F)cc2)[C@H](C)CN([C@H](C)CO)C3=O)cc1	none
C[C@H](CO)N1C[C@H](C)[C@H](CN(C)Cc2ccc(Cl)c(Cl)c2)Oc2ccc(NC(=O)CCCCCC(=O)Nc3ccccc3N)cc2C1=O	none
C[C@H](CO)N1C[C@H](C)[C@H](CN(C)C(=O)Nc2ccccc2)Oc2ccc(NC(=O)CCCCCC(=O)Nc3ccccc3N)cc2CC1=O	none
O=C(C[C@@H]1C=C[C@@H](NC(=O)c2ccncc2)[C@@H](CO)O1)NCCc1ccncc1	none
CCOc1cccc(-c2cc(N3CCN(CCO)CC3)n3nccc3n2)c1	none
COc1cc(C(C(=O)NC2CCCC2)N(CCO)C(=O)Cn2nnc(-c3ccc(C)o3)n2)ccc1O (configuration not stated)	none
Fc1ccc(-n2c(-c3cccs3)nc3nc4ccccc4nc32)cc1	E-sel inducer 35.9
CCC(=O)N1CC[C@H]2[C@@H]1c1cc(C#Cc3ccccc3OC)ccc1N(C)[C@H]2CO	none
C[C@H](CO)N1C[C@H](C)[C@H](CN(C)C(=O)c2ccc3c(c2)OCO3)Oc2cc(-c3ccccc3)ccc2S1(=O)=O	E-sel inducer 108
C[C@@H]1CN([C@H](C)CO)C(=O)c2cccc(NC(=O)Nc3ccc4c(c3)OCO4)c2O[C@@H]1CN(C)CC1CCCCC1	none
COCCCN(C(=S)NC(=O)c1ccc(Br)cc1)c1c(N)n(Cc2ccccc2)c(=O)[nH]c1=O	none
c1cnc2c(c1)ncc1cscc12	none
Cc1ccc(NC(=O)c2ccc3c(=O)n4c(nc3c2)CCCCC4)nc1	none
C[C@H]1CN([C@@H](C)CO)C(=O)Cc2cc(NC(=O)CCCCCC(=O)Nc3ccccc3N)ccc2O[C@H]1CN(C)Cc1ccc(Cl)c(Cl)c1	E-sel inducer 75
CCN(C(=O)CN1CCCCC1)c1c(N)n(Cc2ccccc2)c(=O)[nH]c1=O	none
C[C@@H]1CN([C@@H](C)CO)S(=O)(=O)c2ccc(-c3ccccc3)cc2O[C@H]1CN(C)C(=O)c1ccc2c(c1)OCO2	none
CCCN1[C@@H]2c3cccc(=O)n3C[C@H]1[C@H](CO)[C@H]2C(=O)N[C@H](C)c1ccccc1	none
C[C@@H]1CN([C@@H](C)CO)C(=O)c2cc(NC(=O)Nc3cccc4ccccc34)ccc2O[C@H]1CN(C)C(=O)Nc1ccc2c(c1)OCO2	none
CO[C@H]1CN(C)C(=O)c2ccc(NC(=O)Nc3ccccc3)cc2OC[C@H](C)N(C(=O)Nc2c(C)noc2C)C[C@H]1C	none
C[C@@H]1CN([C@@H](C)CO)C(=O)c2cccc(NC(=O)CCCCCC(=O)Nc3ccccc3N)c2O[C@@H]1CN(C)Cc1ccccc1	none
C[C@H]1CN([C@@H](C)CO)C(=O)Cc2cc(NC(=O)c3ccncc3)ccc2O[C@H]1CN(C)C(=O)Nc1ccc(C(F)(F)F)cc1	E-sel inducer 32.9
CCN(C(=O)CSc1nnc2ccccn12)c1c(N)n(Cc2ccccc2)c(=O)[nH]c1=O	none
CNC[C@H]1Oc2ccc(NS(=O)(=O)c3ccc(C)cc3)cc2CC(=O)N([C@@H](C)CO)C[C@@H]1C	none
COc1ccc(C(=O)Nc2ccc3[nH]ccc3c2)cc1	E-sel inducer 34
Cc1nc(N2CCN(c3ccccn3)CC2)c2c(C)c(C(=O)Nc3ccccc3F)sc2n1	none
COc1ccc(-c2ccc([C@@H]3[C@@H](C#N)N(C(=O)NC4CCCC4)[C@H]3CO)cc2)cc1	none
C[C@@H]1CN([C@@H](C)CO)C(=O)c2cc(NC(=O)Cc3ccccc3)ccc2O[C@@H]1CN(C)CC1CC1	none
O=C(N/N=C\C=C\c1ccc([N+](=O)[O-])o1)c1cccs1	none
C[C@@H](NC(=O)C[C@H]1C[C@@H]2c3cc(NC(=O)NC4CCCC4)ccc3O[C@@H]2[C@H](CO)O1)c1ccccc1	none
Cc1cc(C(=O)Nc2ccc(C)c(C)c2)n(-c2ccccc2)n1	E-sel inducer 53
C/C(=N\NC(=O)C1CC1)c1ccc(C(C)(C)C)cc1	none
COc1cc(N)c(Cl)cc1C(=O)OCC(=O)c1cccs1	none
O=C(CN(Cc1ccc(F)cc1)C(=O)CNS(=O)(=O)c1ccc(F)cc1)NCc1ccco1	E-sel inducer 30
CNC(=O)C[C@@H]1CC[C@H]2[C@@H](COC[C@H](O)CN2S(=O)(=O)c2ccc(Oc3ccccc3)cc2)O1	none
C[C@@H]1CN([C@@H](C)CO)C(=O)c2cc(NC(=O)Cc3cn(C)c4ccccc34)ccc2O[C@H]1CN(C)S(C)(=O)=O	none
Cc1ccc(C(=O)NCC(=O)Nc2ccncc2)cc1	none
CC(=O)N1CCN(C(=O)c2ccco2)CC1	none
C[C@H]1CCCCO[C@@H](CN(C)Cc2ccc(C(F)(F)F)cc2)[C@@H](C)CN([C@@H](C)CO)C(=O)c2cc(NC(=O)Nc3ccc(C(F)(F)F)cc3)ccc2O1	none
Cc1ccccc1-c1cnc2c(c1)C(=O)N([C@@H](C)CO)C[C@@H](C)[C@H](CN(C)Cc1ccncc1)O2	none
COc1ccc(CN(C)C[C@H]2OCCCC[C@@H](C)Oc3ccc(NC(=O)NC4CCCCC4)cc3C(=O)N([C@@H](C)CO)C[C@H]2C)cc1	none
C/C(=N\NC(=O)C1CCCC1)c1ccc(Cl)cc1	none
C[C@@H]1CN([C@H](C)CO)C(=O)c2cc(NC(=O)CCCCCC(=O)Nc3ccccc3N)ccc2O[C@@H]1CN(C)C(=O)Nc1ccc2c(c1)OCO2	E-sel inducer 100
Cc1noc(C)c1NC(=O)Nc1ccc2c(c1)C(=O)N([C@@H](C)CO)C[C@@H](C)[C@@H](CN(C)C(=O)Cc1ccccc1)OCCCC[C@@H](C)O2	none
COC1=CC(=Cc2c(N)n3nc(CC(=O)N4CCCCC4)sc3nc2=O)C=C(OC)C1=O	none
Cc1ccc(S(=O)(=O)N(C)C[C@H]2OCCCC[C@H](C)Oc3ccc(NC(=O)C4CCCCC4)cc3C(=O)N([C@H](C)CO)C[C@H]2C)cc1	none
Fc1ccc(NC(=S)Nc2ccccc2OC(F)F)cc1Cl	none
CN1CCN(C(=O)C[C@@H]2C=C[C@@H](NC(=O)Nc3ccccc3F)[C@@H](CO)O2)CC1	none
C[C@H](CO)N1C[C@H](C)[C@@H](CN(C)Cc2ccc(Oc3ccccc3)cc2)Oc2ccc(NC(=O)Nc3ccc(C(F)(F)F)cc3)cc2CC1=O	E-sel inducer 35.8
Cc1noc(C)c1NC(=O)Nc1ccc2c(c1)CC(=O)N([C@H](C)CO)C[C@@H](C)[C@@H](CN(C)C(=O)Nc1ccc(F)cc1)O2	none

High-throughput results as filed in PubChem BioAssay.
